The values that follow come from PubChem BioAssay AID720543 (The Scripps Research Institute Molecular Screening Center, 2013).

Out of some 370,000 compounds screened, about 2,000 (0.54%) were called active. This is one part of a sample in which actives are shown more often than they occur. Unmarked numbers belong to inactive results.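 How the source made its calls: active means inhibition exceeding the mean over every tested compound plus 3 SD (cut at about 30% in these data); inactive means the rest.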

A word on the inhibition: it is the relative decrease from the control value, in per cent.

Sequence of (Lyso)-N-acylphosphatidylethanolamine lipase (Mus musculus) (Q8VD66 whole entry, looked up): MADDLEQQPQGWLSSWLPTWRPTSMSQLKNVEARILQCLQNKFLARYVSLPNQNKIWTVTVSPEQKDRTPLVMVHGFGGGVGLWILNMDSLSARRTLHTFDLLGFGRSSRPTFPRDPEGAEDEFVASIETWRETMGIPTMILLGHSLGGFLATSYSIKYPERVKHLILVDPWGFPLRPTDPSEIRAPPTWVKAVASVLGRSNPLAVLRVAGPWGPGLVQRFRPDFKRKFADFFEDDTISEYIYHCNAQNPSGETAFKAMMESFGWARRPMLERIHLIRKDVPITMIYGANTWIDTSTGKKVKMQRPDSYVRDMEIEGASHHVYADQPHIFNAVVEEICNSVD

This experiment addresses (Lyso)-N-acylphosphatidylethanolamine lipase (Mus musculus) (UniProt Q8VD66). As to the kind of experiment: ABHD4 inhibitors, primary screen, biochemical, fluorescence polarization, mouse (AID 720543).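 Further: 0% = plate median of compound wells and 100% = S159A mutant with DMSO.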 The settings on record: purified mABHD4, FP-Rh probe fluorescence polarization; at 8.92 µM; hits give high values. The essentials: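 assay system = mABHD4 protein | compound dosing = single nominal dose of 8.92 µM, 0.89% DMSO final | read-out basis = percent inhibition of probe binding, normalized to plate controls | schedule = Enzyme–compound pre-incubation 45 min, then probe 60 min, both 25 °C | detection = fluorescence polarization, excitation 525 nm, emission 598 nm, BODIPY TMR filters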
As to `CCCC(=O)N1c2ccc(-c3csc(N)n3)cc2CC1C` (centres undefined), the inhibition is 6.5%.
The result for `CN1C[C@]2(C=C3CCCCC3n3c(=O)n(-c4ccccc4)c(=O)n32)N=C1NC(=O)c1ccccc1` (some centres undefined) reads 0.57%; that for `COC(=O)C1CN(CC(C)C)CCS(=O)(=O)N1Cc1ccc(F)cc1` (centres undefined), 0.68%; that for `COC(=O)c1ccc(CN(c2ccccc2OC)S(=O)(=O)c2cccs2)o1`, 4.33%.
On to `CC(=O)Nc1ccc(NC(=O)CSC2=NS(=O)(=O)c3ccccc3N2)cc1`, for which the inhibition is 0.67%.
The result for `Clc1ccc2nc(CSc3ccccc3)cn2c1` reads 0.19%; that for `COC(=O)c1[nH]c2ccc(Br)cc2c1NC(=O)Oc1ccccc1`, -1.15%; that for `O=C(O)C1C2CC2CN1C(=O)c1ccc(Cl)cc1Cl` (centres undefined), 0.74%.
In the case of `COCCNC(=O)Nc1ccc2nc(-c3ccco3)c(-c3ccco3)nc2c1` it was 50.8% (active); in that of `CCN(CC(=O)NCc1cccs1)C(=O)c1cccc(S(=O)(=O)Nc2ccccc2OC)c1`, -5.42%; in that of `COC(=O)c1cccc(Cn2ccc3ccc(-c4ccc5ccn(C(=O)c6ccccc6C)c5c4)cc32)c1`, 1.96%.
With `Cc1cc(C)c(S(=O)(=O)NN=C2c3ccccc3[C@H]3Cc4csc[n+]4[C@@H]23)c(C)c1`, the inhibition was 33.3% (active).
The result for `CCCCN1C(=O)/C(=C2/C=CC=CN2C)SC1=S` reads 4.21%; that for `Cc1cc(C)n2ncc(C(=O)Nc3ccc4c(c3)OCCO4)c2n1`, 1.04%; that for `Cc1noc(C)c1C(=O)N(CC(=O)NC1CCCC1)Cc1ccccc1F`, 8.87%.
In the case of `Cc1cc(=O)[nH]c(SCC(=O)Nc2ccc(F)cc2F)n1` it was 2.2%; in that of `Nc1nc2c(ncn2[C@@H]2O[C@H](C(=O)N[C@@H](Cc3ccccc3)C(=O)NCc3ccccc3)[C@@H](O)[C@H]2O)c(=O)[nH]1`, 1.72%.
With `CC(=O)Oc1ccc(N(C(C)=O)S(=O)(=O)c2ccc3ccccc3c2)cc1Br`, the inhibition is 32.3% (active).
The result for `COc1ccc(-n2c(COc3ccccc3)nnc2SCC(=O)Nc2ccc3c(c2)OCO3)cc1` reads -9.7%; that for `CN(C)CC(=O)N[C@@H]1C[C@@H]2O[C@H](CO)CC[C@@H]2O[C@@H]1CCc1ccc(C#Cc2ccccc2)cc1`, 3.38%; that for `CC[C@@H]1Cc2cc(O)ccc2C2=C1c1ccc(O)cc1C[C@H]2CC`, 35.5% (active).
In the case of `CCOC(=O)C1CCN(C(=O)C(C)(C)NC(=O)Nc2ccc(F)c(F)c2)CC1`, the inhibition was -6.47%.
The result for `CCCCC(=O)N[C@@H]1CC[C@@]23CCCN2C(=O)CCC[C@H]3[C@H]1C` reads 3.19%.
In the case of `O=C(COC(=O)c1ccc(O)cc1O)c1ccc2c(c1)OCCO2` it was 36.5% (active); in that of `CCOc1ccccc1C(=O)N1CCC[C@@H]1C(=O)N1CCC[C@H]1C(=O)NCc1ccccc1`, 1.14%; in that of `CCCCCCCCNS(=O)(=O)/C=C/c1cc(C)ccc1CNC(=O)OC(C)(C)C`, -4.09%.
In the case of `CC(C)(C)NC(=O)NC(=O)COC(=O)Cn1c(C(F)(F)F)nc2ccccc21` it was 1.11%; in that of `COc1cc(C(=S)NC2CCCCC2)ccc1O`, 0.73%.
For the compound `COC(=O)c1c(-c2ccc(OC)cc2)c2c(c3c4cc(OC)ccc4n(S(=O)(=O)c4ccc(F)cc4)c13)C(=O)N(C)C2`, the inhibition is -0.06%.
The result for `Cc1ccc(C)c(NC(=O)CCS(=O)(=O)c2ccccc2)c1` reads -4.18%; that for `CN1CCN(C(=O)C(=O)c2cn(CC(=O)N3CCCC3)c3ccccc23)CC1`, 8.39%; that for `CCOc1cc(C(=O)N2CCc3cc(OC)c(OC)cc3C2)ccc1OC(F)F`, -1.64%.
In the case of `O=C(CSc1nc2ccccc2n1Cc1ccccc1Cl)N/N=C\c1c[nH]c2ccccc12` it was -14.1%; in that of `COc1ccc(Cn2ccc3ccc(-c4ccc5ccn(Cc6ccccc6C)c5c4)cc32)cc1`, 7.66%; in that of `Cc1cccc(N2CCN(c3ccc(NC(=O)/C=C\C(=O)O)cc3)CC2)c1`, 38.7% (active).
In the case of `CC1CCN(c2ccc(C(=O)O)cc2NS(=O)(=O)c2ccc(Br)s2)CC1` it was 40.3% (active); in that of `Cc1oc2cc([N+](=O)[O-])c(O)c([N+](=O)[O-])c2c1C(=O)c1ccc(Br)cc1`, 8.71%.
With `O=S(=O)(/N=C(/Nc1ccccc1)c1ccccc1)c1cccs1`, the inhibition was 1.09%.
The result for `O=C(CCS(=O)(=O)c1ccccc1)Nc1ccc(Cl)c(Cl)c1` reads -9.05%; that for `c1csc(-c2nnc(COc3ccc4c(c3)OCO4)o2)c1`, 2.17%.
In the case of `CC(NC(=O)C1CCCN(S(=O)(=O)c2ccc(-n3cnnn3)cc2)C1)c1ccc(F)cc1` (centres undefined) it was -0.78%; in that of `Clc1ccccc1CSc1nnc(-c2ccco2)c(-c2ccco2)n1`, 38.9% (active); in that of `Cc1ccc(Cn2cc(CN3[C@@H](CC(C)C)COc4ccc(Cl)cc4S3(=O)=O)nn2)cc1`, 4.37%.
In the case of `CC(=O)C1=C(C)NC(=O)NC1c1cc(Br)ccc1OCC#N` (centres undefined) it was 4.75%; in that of `CCN(C(=O)Nc1cccc2ccccc12)c1ccccc1`, 18.5%; in that of `O=C1NC(Nc2nc3ccccc3s2)(C(F)(F)F)C(=O)N1C1CCCCC1` (centres undefined), -23%.
For the compound `COc1ccc(C)cc1NC(=S)Nc1ccccc1SC`, the inhibition was -1.16%.
The result for `O=C(O)c1cc([N+](=O)[O-])c(Nc2cccc3ccccc23)c([N+](=O)[O-])c1` reads 35.4% (active); that for `COc1ccc([C@H]2OC(=O)C[C@H]2C(=O)N2CCN(c3ccccc3F)CC2)cc1OC`, 0.9%.
Take `CCCc1ccc(C(O)c2ncc(-c3cccc(OC)c3)[nH]2)cc1` (centres undefined): the inhibition is -9.64%.
In the case of `COc1ccc2nc(Nc3nc4ccc(NC(C)=O)cc4s3)sc2c1` it was 37.7% (active); in that of `CC1CN(C2CCCCC2)c2nc3c(c(=O)n(C)c(=O)n3C)n2C1` (centres undefined), -5.35%; in that of `Cc1ccccc1OCC(=O)NCC(=O)OCC(=O)c1ccc2ccccc2c1`, 3.01%.
As for `Cc1ccc(S(=O)(=O)/N=S(\C)C(C)C)cc1` (centres undefined), the inhibition is -2.12%.
In the case of `COC(=O)C[C@@H]1CC[C@H]2[C@@H](COc3ccc(NS(=O)(=O)CC(F)(F)F)cc3C(=O)N2C)O1` it was 10.4%.
The result for `COC(=O)[C@]12C[C@H](CC(=O)NCCCCc3ccccc3)C(=O)N(Cc3ccc4c(c3)OCO4)C1=C[C@H](C(C)(C)C)O[C@@H]2C` reads 0.01%; that for `CC(c1c[nH]c2ccccc12)c1c(-c2ccccc2)n(C)c2ccccc12` (centres undefined), -21.7%; that for `COC(=O)Cc1cc(=O)oc2c(C)c(O)ccc12`, -0.82%.
The result for `CCOCCCNC(=O)C(NC(=O)c1ccccc1O)c1ccccc1` (centres undefined) reads -0.7%; that for `CC(=O)Nc1ccc(OC[C@@H](O)CN2CCC(C(O)(c3ccccc3)c3ccccc3)CC2)cc1`, -3.77%; that for `CCCCc1c(-c2ccc(Br)cc2)ncn1CCc1ccccc1OC`, -0.8%.
`CCOC(=O)[C@]12CCCC3=C1N(CCC3)C(=O)[C@@H](CC(=O)NCC13CC4CC(CC(C4)C1)C3)C2`: the inhibition was 3.95%.
The result for `CCOc1cc(/C=C2/N=C(c3ccc(C(C)(C)C)cc3)OC2=O)cc(Cl)c1OS(C)(=O)=O` reads 37.3% (active).
In the case of `CC1(C)OC(=O)C2=C(C[C@@H](C3CC3)O[C@H]2CCc2cccc(Cl)c2)O1` it was -7.3%; in that of `NC(=O)COc1ccc(/C=N/NC(=O)C2CCCN2S(=O)(=O)c2ccc(Cl)cc2)cc1` (centres undefined), -2.8%; in that of `CCC(C)Cn1c(O)cc2nn(-c3nc4ccccc4s3)c(=O)c-2c1C` (centres undefined), 44.6% (active).
The result for `CC(NC(=O)CCCC1CCCCC1)c1ccc(S(N)(=O)=O)cc1` (centres undefined) reads -16%; that for `CC1(C)CC(=O)C(C2c3ccccc3S(=O)(=O)c3ccccc32)C(=O)C1`, 0.77%.
For the compound `CCN1CCN(C(=O)CN(C)S(=O)(=O)c2ccc3ccccc3c2)CC1`, the inhibition is 4.18%.
The result for `O=C1C=CC(=O)N1c1ccc(N2CCCCC2)cc1` reads 40.5% (active); that for `C=CCN(Cc1ccc2c(c1)OCO2)C(C#CC1CC1)C(C)(C)C` (centres undefined), 7.34%.
As for `Cc1cc2nc3c(=O)n(Cc4ccccc4)c(=O)[nH]c3nc2cc1N`, the inhibition is 56.4% (active).
In the case of `O=C(NCc1ccco1)C1CCCN(S(=O)(=O)c2cccc3nonc23)C1` (centres undefined) it was 5.79%.
In the case of `CCN1C(=O)/C(=C\N2CCOCC2)SC1=S` it was 9.79%; in that of `COc1ccccc1-c1sc2ccccc2c1-c1ccc(Br)nc1`, -9.92%; in that of `C[C@H](C(=O)N(C)c1ccccc1)[C@@H](O)c1ccc(Cl)cc1`, 0.42%.
Consider `Cc1ccc(C)c(NS(=O)(=O)c2ccc(OCC(=O)NCc3cccnc3)cc2)c1`, for which the inhibition was -3.89%.
Regarding `COc1ccc(C2Nc3ccccc3C(=O)N2Cc2cccs2)cc1COc1c(C)cccc1C` (centres undefined), the inhibition was -15.8%.
In the case of `O=C1CC(c2ccc3c(c2)OCO3)N=C2N(CC3CC3)C/C(=C/c3ccccc3)N12` (centres undefined) it was 5.86%; in that of `CC1CN(C(=O)c2cccc(NS(=O)(=O)c3ccc(Br)cc3)c2)CC(C)O1` (centres undefined), 3.29%.
For the compound `Brc1c(CSc2nncc3ccccc23)nc2ccccn12`, the inhibition is -3.21%.
In the case of `Cc1oc2cc(Br)c(O)c(Br)c2c1C(=O)c1ccccc1` it was 44.9% (active); in that of `CC(C)(C)c1ccc(S(=O)(=O)NCC2CCN(C(=O)C(=O)c3cc4ccccc4o3)CC2)cc1`, -26.4%.
The result for `O=c1ccc2c(-c3ccccc3S(=O)(=O)O)c3ccc(O)c(O)c3oc-2c1O` reads 34% (active).
